Legend:
[1] = molecular target: T1, Muscarinic acetylcholine receptor M2 (Sus scrofa, UniProt P06199); test: Displacement of [3H]NMS from pig muscarinic M2 receptor after 120 mins by liquid scintillation counting
T1 sequence (P06199 whole entry): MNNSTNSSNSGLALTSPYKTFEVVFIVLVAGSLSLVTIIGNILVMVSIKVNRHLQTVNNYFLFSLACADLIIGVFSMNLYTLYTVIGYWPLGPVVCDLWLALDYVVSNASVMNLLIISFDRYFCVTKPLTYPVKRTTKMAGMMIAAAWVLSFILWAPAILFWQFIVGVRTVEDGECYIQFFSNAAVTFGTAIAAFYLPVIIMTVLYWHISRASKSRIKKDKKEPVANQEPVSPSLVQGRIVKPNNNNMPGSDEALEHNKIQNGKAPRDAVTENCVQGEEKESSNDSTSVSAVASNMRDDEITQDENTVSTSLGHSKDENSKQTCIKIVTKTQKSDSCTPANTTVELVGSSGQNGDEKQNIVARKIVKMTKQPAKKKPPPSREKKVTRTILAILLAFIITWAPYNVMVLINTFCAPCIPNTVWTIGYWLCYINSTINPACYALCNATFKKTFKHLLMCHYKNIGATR

[2] = Displacement of [3H]epibatidine from Torpedo californica muscle-type nAChR after 90 mins by liquid scintillation counting; assay type: tissue-based, Tetronarce californica
Summary of the method: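 Torpedo californica electric organ membranes, homogenised and washed in HSS, 60−70 μg per sample. Incubated with (±)-[3H]epibatidine for 90 min at 22 °C; (−)-nicotine defined nonspecific binding. Filtered through PEI-soaked GF/B filters and counted by scintillation. […] Mean ± SEM of 3–5 experiments.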

[3] = molecular target: T2, Neuronal acetylcholine receptor subunit alpha-7 (Homo sapiens, UniProt P36544); test: Antagonist activity at human alpha7 nAChR expressed in GH3 cells by Ca2+/Fluo-4 assay; assay type: cell-based
[4] = molecular target: T2, Neuronal acetylcholine receptor subunit alpha-7; test: Ratio of toxiferine-I IC50 to compound IC50 for human alpha7 nAChR expressed in GH3 cells by Ca2+/Fluo-4 assay; assay type: cell-based

T2 sequence (P36544 whole entry): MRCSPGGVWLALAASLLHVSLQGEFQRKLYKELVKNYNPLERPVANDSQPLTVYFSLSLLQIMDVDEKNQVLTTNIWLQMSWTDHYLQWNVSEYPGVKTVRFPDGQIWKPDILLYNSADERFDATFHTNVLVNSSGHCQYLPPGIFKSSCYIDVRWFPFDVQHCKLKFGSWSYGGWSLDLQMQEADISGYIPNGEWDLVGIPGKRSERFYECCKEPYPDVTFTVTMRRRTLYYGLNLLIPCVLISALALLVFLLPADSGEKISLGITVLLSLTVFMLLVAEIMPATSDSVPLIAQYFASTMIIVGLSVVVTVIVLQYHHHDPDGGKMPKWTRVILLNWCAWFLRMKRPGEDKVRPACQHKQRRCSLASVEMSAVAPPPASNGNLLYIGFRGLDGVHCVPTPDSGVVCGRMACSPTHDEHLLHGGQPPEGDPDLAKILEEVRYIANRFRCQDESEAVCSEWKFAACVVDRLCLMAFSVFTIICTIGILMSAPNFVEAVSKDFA

Structure (SMILES): CC[C@@H]1C[N+]2(C)CC[C@@]34c5ccccc5N5/C=C6/[C@H]7C[C@H]8[C@@]9(CC[N+]8(C)C[C@H]7CC)c7ccccc7N(/C=C(/[C@H]1C[C@@H]32)[C@H]54)[C@@H]69 (some centres not stated)
- EC50 [1]: 260 nM
- Ki [2]: 150 nM
- IC50 ([3]; read-out: IC50): 820 nM
- IC50 ([3]; read-out: pIC50 (converted)): 813 nM
- Ratio IC50 [4]: 10

Structure (SMILES): CC[C@@H]1C[N+]2(Cc3ccc([N+](=O)[O-])cc3)CC[C@@]34c5ccccc5N5/C=C6/[C@H]7C[C@H]8[C@@]9(CC[N+]8(Cc8ccc([N+](=O)[O-])cc8)C[C@H]7CC)c7ccccc7N(/C=C(/[C@H]1C[C@@H]32)[C@H]54)[C@@H]69 (some centres not stated)
- EC50 [1]: 49 nM
- Ki [2]: 81.9 nM
- IC50 ([3]; read-out: IC50): 21000 nM
- IC50 ([3]; read-out: pIC50 (converted)): 21400 nM

Structure (SMILES): C[N+]12CC[C@@]34c5ccccc5N5[C@@H]6OC=C7C[N+]8(C)CC[C@]9%10c%11ccccc%11N([C@@H]%11OCC=C(C1)[C@H](C[C@@H]32)[C@@H]%11[C@H]54)[C@H]9[C@H]6[C@H]7C[C@@H]%108 (some centres not stated)
- EC50 [1]: 8 nM
- Ki [2]: 5200 nM

Structure (SMILES): CC[C@@H]1C[N+]2(Cc3ccc([N+](=O)[O-])cc3)CC[C@@]34c5ccccc5N5/C=C6/[C@H]7C[C@H]8[C@@]9(CC[N+]8(Cc8ccc([N+](=O)[O-])cc8)C[C@H]7CCO)c7ccccc7N(/C=C(/[C@H]1C[C@@H]32)[C@H]54)[C@@H]69 (some centres not stated)
- EC50 [1]: 32 nM
- Ki [2]: 290 nM
- IC50 ([3]; read-out: IC50): 4200 nM
- IC50 ([3]; read-out: pIC50 (converted)): 4170 nM

Structure (SMILES): CC[C@@H]1CN2CC[C@@]34c5ccccc5N5/C=C6/[C@H]7C[C@@H]8N(CC[C@@]89c8ccccc8N(/C=C(/[C@H]1C[C@H]23)[C@H]54)[C@@H]69)C[C@H]7CC
- EC50 [1]: 500 nM
- Ki [2]: 669 nM
- IC50 ([3]; read-out: IC50): 3300 nM
- IC50 ([3]; read-out: pIC50 (converted)): 3310 nM

Structure (SMILES): CC[C@@H]1C[N+]2(C)CC[C@@]34c5ccccc5N5/C=C6/[C@H]7C[C@H]8[C@@]9(CC[N+]8(C)C[C@H]7CCO)c7ccccc7N(/C=C(/[C@H]1C[C@@H]32)[C@H]54)[C@@H]69 (some centres not stated)
- EC50 [1]: 320 nM
- Ki [2]: 455 nM
- IC50 ([3]; read-out: IC50): 590 nM
- IC50 ([3]; read-out: pIC50 (converted)): 603 nM
- Ratio IC50 [4]: 10

Structure (SMILES): C1=C2CN3CC[C@]45c6ccccc6N6[C@@H]7OCC=C8CN9CC[C@]%10%11c%12ccccc%12N([C@H](OC1)[C@@H]([C@H]64)[C@H]2C[C@H]35)[C@H]%10[C@H]7[C@H]8C[C@H]9%11 [CARACURINE V]
- EC50 [1]: 436 nM
- Ki [2]: > 100000 nM

Structure (SMILES): C=CC[N+]12CC[C@@]34c5ccccc5N5[C@@H]6OC=C7C[N+]8(CC=C)CC[C@]9%10c%11ccccc%11N([C@@H]%11OCC=C(C1)[C@H](C[C@@H]32)[C@@H]%11[C@H]54)[C@H]9[C@H]6[C@H]7C[C@@H]%108 (some centres not stated)
- EC50 [1]: 11 nM
- Ki [2]: 1500 nM

Structure (SMILES): C=CC[N+]12CC[C@@]34c5ccccc5N5/C=C6/[C@H]7C[C@H]8[C@@]9(CC[N+]8(CC=C)C[C@H]7CC)c7ccccc7N(/C=C(/[C@@H](C[C@@H]31)[C@H](CC)C2)[C@H]54)[C@@H]69 (some centres not stated)
- EC50 [1]: 36 nM
- Ki [2]: 75.1 nM

Structure (SMILES): C[N+]12CC[C@@]34c5ccccc5N5/C=C6/[C@H]7C[C@H]8[C@@]9(CC[N+]8(C)C/C7=C/CO)c7ccccc7N(/C=C(/[C@@H](C[C@@H]31)/C(=C\CO)C2)[C@H]54)[C@@H]69 (some centres not stated)
- EC50 [1]: 96 nM
- Ki [2]: 14 nM

Structure (SMILES): CC[C@@H]1CN2CC[C@@]34c5ccccc5N5/C=C6/[C@H]7C[C@@H]8N(CC[C@@]89c8ccccc8N(/C=C(/[C@H]1C[C@H]23)[C@H]54)[C@@H]69)C[C@H]7CCO
- EC50 [1]: 410 nM
- Ki [2]: 390 nM
- IC50 ([3]; read-out: IC50): 2200 nM
- IC50 ([3]; read-out: pIC50 (converted)): 2340 nM

Structure (SMILES): C=CC[N@@+]12CC[C@@]34c5ccccc5N5/C=C6/[C@H]7C[C@H]8[C@@]9(CC[N@@+]8(CC=C)C/C7=C/CO)c7ccccc7N(/C=C(/[C@@H](C[C@@H]31)/C(=C\CO)C2)[C@H]54)[C@@H]69 [ALCURONIUM]
- EC50 [1]: 2 nM
- Ki [2]: 234 nM

Structure (SMILES): C=CC[N+]12CC[C@@]34c5ccccc5N5/C=C6/[C@H]7C[C@H]8[C@@]9(CC[N+]8(CC=C)C[C@H]7CCO)c7ccccc7N(/C=C(/[C@@H](C[C@@H]31)[C@H](CC)C2)[C@H]54)[C@@H]69 (some centres not stated)
- EC50 [1]: 12 nM
- Ki [2]: 250 nM
- IC50 ([3]; read-out: IC50): 3100 nM
- IC50 ([3]; read-out: pIC50 (converted)): 3160 nM

— ChEMBL document CHEMBL3352208, “Semisynthetic analogues of toxiferine I and their pharmacological properties at α7 nAChRs, muscle-type nAChRs, and the allosteric binding site of muscarinic M2 receptors” (J Nat Prod, 2014)
